Assay outcomes as filed in PubChem BioAssay.
Shown are actives, neighbours in structure and some others; about 3.7% of the full set was active somewhere.
KCNK3 block = human KCNK3 channel inhibitors, primary screen, CHO cells, FluxOR thallium flux, B-score. Potassium channel subfamily K member 3 (Homo sapiens), O14649. 0.84% of 340,000 active. AID 602410, 2012. FluxOR fluorescence; hits give low values. B-score at 10 µM;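 active means B-score under library mean minus 4 SD, starting fluorescence ratio at most library mean plus 5 SD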;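 further: more negative B-score means stronger inhibition of thallium flux through KCNK3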
KCNQ1 block = inhibitors of human KCNQ1 channel, primary screen, cell-based, thallium flux, high-throughput | 1.3% of 310,000 active | AID 2642, 2010 | CHO-K1 KCNQ1, FluxOR thallium flux fluorescence; hits give high values | B-score at 10 µM | Potassium voltage-gated channel subfamily KQT member 1 (Homo sapiens), P51787;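 active means compounds whose thallium flux B-score, printed positive for inhibition, exceeds three library SD while starting fluorescence stays within three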;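 further: channel opened by potassium depolarization with thallium stimulus after 20 min compound exposure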
KCNQ1 act = potentiators or activators of KCNQ1 channel, primary screen, cell-based, thallium flux, high-throughput; Potassium voltage-gated channel subfamily KQT member 1 (Homo sapiens), P51787; CHO-K1 KCNQ1, thallium flux FluxOR fluorescence; hits give high values; B-score at 10 µM; 0.35% of 310,000 active; AID 2648, 2010;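 active means fluorescence ratio B-score, a plate-corrected score, at least three library SD, with initial intensity B-score within 5 SD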
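Material: CHO-K1 cells stably expressing KCNQ1. Medium: assay buffer for compound exposure, DMSO matched across wells. Reagent: K+/Tl+ depolarizing stimulus. Compound dosing: single-concentration screen. Times: 37 °C overnight plating, 90-min dark dye load, 20-min compound pretreatment. Technique: FluxOR Tl+ flux fluorescence.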
hERG rescue = hERG rescue from dofetilide block, primary screen, cell-based, CHO-hERG, FluxOR thallium flux, dofetilide IC70. Voltage-gated inwardly rectifying potassium channel KCNH2 (Homo sapiens), Q12809. dofetilide IC70 present. activation (rescue from dofetilide block), less the hit threshold, % at 10 µM. 0.51% of 310,000 active;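 active means activation above the mean of controls blocked by dofetilide plus 5 SD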;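 further: thallium influx through hERG after potassium depolarization seen as dye fluorescence rise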
KCNK9 inh = KCNK9 potassium channel inhibitors, primary screen, HEK293 cells, thallium flux; AID 488922, 2010; B-score at 10 µM; FluxOR thallium flux fluorescence; hits give low values; Potassium channel subfamily K member 9 (Homo sapiens), Q9NPC2; 1.2% of 310,000 active;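 active means ratio B-score over 3 SD below the library mean, with starting fluorescence within 5 SD of its mean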;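 further: negative B-score means less thallium flux so channel inhibition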
Kir21 block = inhibitors of mouse Kir2.1 inward-rectifier potassium channel; Inward rectifier potassium channel 2 (Mus musculus), P35561; HEK293-Kir2.1, FluxOR thallium flux fluorescence; hits give low values; 0.85% of 310,000 active; B-score at 10 µM; AID 1672, 2009;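 active means fluorescence ratio B-score at or below minus 3 SD of library scores, with starting-brightness B-score within 2 SD, cut at about -4.2 in these data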;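 further: channel flux triggered by added potassium and thallium sulfate stimulus; B-score of peak minus minimum fluorescence over baseline after thallium stimulus; more negative B-score means stronger Kir2.1 block with less thallium influx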
Target sequence (P35561 whole entry, looked up): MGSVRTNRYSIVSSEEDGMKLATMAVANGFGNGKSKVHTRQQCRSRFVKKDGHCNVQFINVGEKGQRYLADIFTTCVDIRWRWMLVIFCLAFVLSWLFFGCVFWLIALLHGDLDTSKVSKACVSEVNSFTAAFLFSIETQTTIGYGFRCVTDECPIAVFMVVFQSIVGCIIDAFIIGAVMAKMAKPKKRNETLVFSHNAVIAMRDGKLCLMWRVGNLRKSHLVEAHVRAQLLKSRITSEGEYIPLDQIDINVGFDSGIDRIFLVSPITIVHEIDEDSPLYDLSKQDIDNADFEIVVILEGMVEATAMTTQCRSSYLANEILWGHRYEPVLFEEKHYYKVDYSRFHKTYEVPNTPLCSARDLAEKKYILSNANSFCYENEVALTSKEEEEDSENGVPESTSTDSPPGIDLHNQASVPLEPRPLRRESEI
KCNK9 inh conf = KCNK9 potassium channel inhibitors, confirmation, HEK293 cells, thallium flux, duplicate | inhibition, % at 10 µM | 43% of 4,900 active | FluxOR thallium flux fluorescence | shares compounds with KCNK9 inh;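 active means thallium signal inhibited by more than 5 SD of the compound-free buffer control wells, on both duplicate plates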;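 further: 0% = assay buffer control wells without compound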
Kir21 sel = mouse Kir2.1 channel inhibition, confirmation, selectivity assay for KCNK9 modulator project, cell-based, HEK293, thallium flux; shares compounds with KCNK9 inh; Kir2.1 cells, FluxOR thallium flux fluorescence; inhibition, % at 10 µM; 4% of 4,900 active; AID 492993, 2010;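 active means thallium signal drop more than 5 SD beyond the mean of the no-compound control wells, seen in both duplicate plates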;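 further: signal is fluorescence rise after thallium addition divided by baseline fluorescence; plate controls were assay buffer only for no effect and full block by chlorpromazine control for full effect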
KCNK9 uninduced = thallium flux in non-induced HEK293 cells, confirmation, counter-screen for KCNK9 inhibitor project, cell-based, second counter screen, non-induced KCNK9-HEK293; 40% of 4,900 active; shares compounds with KCNK9 inh; FluxOR thallium flux; inhibition, % at 10 µM;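 active means thallium signal drop beyond 5 SD of the untreated control mean, on both duplicate plates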;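 further: plate controls were buffer only IC0 wells for no effect and SID17386958 at its maximal inhibitory level for full effect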
Active calls of the source: *; i = inactive; nt = no result shown.

SMILES	KCNK3 block	KCNQ1 block	KCNQ1 act	hERG rescue	KCNK9 inh	Kir21 block	KCNK9 inh conf	Kir21 sel	KCNK9 uninduced
COc1ccccc1C/C(N)=N/OC(=O)COc1cccc(C)c1C	i	i	i	-2.1	i	0.27	i	i	i
CCCCn1c2ccc(F)cc2c2nnc(NN)nc21	i	i	i	-7.6	i	1.16	nt	nt	nt
CCCn1c(N)c(C(=O)CSc2nc3ncc(Cl)cc3[nH]2)c(=O)[nH]c1=O	i	nt	nt	nt	nt	nt	nt	nt	nt
c1ccc(-c2nc(-c3nccc4ccccc34)oc2-c2ccccc2)cc1	i	i	i	-9.0	i	0.76	i	i	i
CCc1ccccc1NC1c2ccccc2C(=O)N1Cc1ccco1 (configuration not stated)	i	i	i	-11.1	i	-0.82	nt	nt	nt
COc1ccc(C2(c3ccc(OC)cc3)NC(=O)N(CC(=O)NC3CCCC3)C2=O)cc1	i	i	i	-15.2	i	0.05	nt	nt	nt
COc1ccc2c(c1)c(C(=O)N/N=C/c1cn(C)c3ccccc13)c(C)n2C	i	i	i	-17.2	-9.43*	-0.75	i	i	i
Cc1cc(NC(=O)c2ccc(Cl)cc2)ccc1NC(=O)c1ccccc1Cl	i	i	i	-1.8	i	1.78	nt	nt	nt
Nc1cc(-c2ccc(OC(F)(F)F)cc2)nn1-c1ccc(Cl)c(Cl)c1	i	i	i	-3.8	i	-0.9	nt	nt	nt
CCOC(=O)c1ccccc1NC(=O)COC(=O)CCC(=O)c1ccccc1	i	i	i	-4.6	i	-0.84	nt	nt	nt
CCN(Cc1ccccc1)C(c1cccs1)c1nnnn1C1CCCCC1 (configuration not stated)	i	i	i	-4.6	-12*	0.9	55.5%*	i	34.5%*
Cc1ccc(C2CC2C(=O)NNC(=S)Nc2cccc(Cl)c2)cc1 (configuration not stated)	i	6*	i	-22.4	i	-2.08	i	i	i
c1ccc(C2CCC3(CC2)Oc2ccccc2C2CC(c4cccnc4)=NN23)cc1 (configuration not stated)	nt	i	i	-9.3	-9.29*	-0.63	49.5%*	i	41.0%*
O=c1ccc2cc(S(=O)(=O)NCc3ccccc3)ccc2[nH]1	i	i	i	-7.4	i	-1.77	nt	nt	nt
Cc1nc(-c2ccc(S(=O)(=O)N3CCN(c4ccccc4)CC3)cc2)co1	i	i	i	-5.0	i	0.49	nt	nt	nt
COc1ccc(S(=O)(=O)N2CC3CCCN3c3ccc(C(F)(F)F)cc32)cc1 (configuration not stated)	i	i	i	-3.3	-18.1*	-0.35	72.5%*	i	44.0%*
Cn1c(SCc2ccccc2Cl)nc2ccccc21	i	i	i	-10.2	-8.36*	1.44	66.0%*	i	i
Cc1ccccc1OCC(=O)NC(=S)Nc1cccc2cc(O)ccc12	i	i	i	-9.1	-8.88*	1.36	52.0%*	i	i
COc1cccc(CN(C)C(=O)c2cc(S(=O)(=O)N3CCCC3)ccc2C)c1OC	i	nt	nt	nt	nt	nt	nt	nt	nt
CC1CCN(C(=O)c2cc(S(=O)(=O)N3CCCCC3)c[nH]2)CC1	i	i	i	-9.6	i	1.64	nt	nt	nt
CC1CN(S(=O)(=O)c2ccc(C(=O)Nc3nnc(-c4ccc5c(c4)CCCC5)o3)cc2)CC(C)O1 (configuration not stated)	i	i	i	-9.2	i	1.36	i	i	i
Cc1ccc(C)c(NC(=S)N/N=C2/CCCCc3ccccc32)c1	i	i	i	-3.8	i	0.42	i	i	i
CCn1c(SCC(=O)NC2CCCCC2)nnc1-c1cc2cccc(OC)c2o1	i	i	i	-9.4	i	-1.17	i	i	i
S=C(NC1CCCCC1)N1CCOCCOCCN(C(=S)NC2CCCCC2)CCOCCOCC1	i	i	i	-1.9	-12.5*	2.21	50.0%*	i	33.0%*
Cc1ccc(-c2nnc(CSc3nc(C(C)C)nc4sc(C)c(C)c34)o2)cc1	i	i	i	-12.3	i	2.32	i	i	i
SMILES	KCNK3 block	KCNQ1 block	KCNQ1 act	hERG rescue	KCNK9 inh	Kir21 block	KCNK9 inh conf	Kir21 sel	KCNK9 uninduced
CN(Cc1cnccn1)Cc1cn(Cc2ccccc2)nc1-c1ccc2c(c1)OCO2	i	i	i	-16.4	i	-1.24	i	i	i
O=C(N/N=C/c1cc(Br)ccc1OC(=O)c1ccc(Br)cc1)c1ccncc1	i	i	i	-11.8	-12*	-0.39	45.0%*	i	34.5%*
CCOc1ccc(C2=C(C=Nc3c(C)n(C)n(-c4ccccc4)c3=O)C(c3ccc(F)cc3)c3ccccc3O2)cc1 (configuration not stated)	i	i	i	-2.9	i	-0.14	i	i	i
NC(=O)c1sc(-c2ccsc2)cc1NS(=O)(=O)c1ccc(C(F)(F)F)cc1	i	i	i	-13.6	i	0.58	i	i	i
COc1ccccc1NC(=O)Cn1cc(C(=O)C2CC2)c2ccccc21	i	i	i	-2.4	i	-0.41	nt	nt	nt
O=C(NC1CCCC1)c1noc2c1CCCCC2	i	i	i	-2.0	i	-0.05	nt	nt	nt
CC(NCC(=O)NC(=O)NC1CCCC1)c1ccc(Cl)cc1Cl (configuration not stated)	i	i	i	-12.9	i	-1.68	i	i	i
O=C1Nc2ccc(Cl)cc2C(C#CC2CC2)(C(F)(F)F)O1 (configuration not stated)	i	i	i	-5.5	-8.24*	-1.2	48.5%*	i	46.5%*
